From ChEMBL document CHEMBL1955761, “Privileged scaffolds or promiscuous binders: a comparative study on rhodanines and related heterocycles in medicinal chemistry” (J Med Chem, 2012)
Calls of active or inactive are those of the source.

Key:
Dengue virus = assay: Inhibition of Dengue virus NS2B-NS3 protease using Abz-NleKRRS-3-(NO2)Y as substrate at 50 uM preincubated for 15 mins measured every sec for 15 mins by fluorimetric analysis
Prothrombin (Bos taurus) = Prothrombin (Bos taurus) (UniProt P00735); assay: Inhibition of bovine plasma thrombin using Boc-Val-Pro-Arg-AMC as substrate at 25 uM preincubated for 15 mins measured after 10 mins by fluorimetric assay
Summary of the method: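 Purchased bovine plasma thrombin at 10 nM final, preincubated 15 min with 25 μM inhibitor; reaction started with 50 μM substrate. Buffer 50 mM Tris-HCl pH 7.5, 150 mM NaCl, 0.05% Tween 20. Triplicate, averaged.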

Escherichia coli [1] = assay: Inhibition of Escherichia coli MurA using PEP as substrate assessed as inorganic phosphate release at 25 uM preincubated for 10 mins measured after 60 mins […]
Escherichia coli [2] = assay: Inhibition of Escherichia coli MetAP at 10 uM after 15 mins by fluorescence analysis

Structure (SMILES) | inhibition (Dengue virus) | inhibition (Prothrombin (Bos taurus)) | inhibition (Escherichia coli [1]) | inhibition (Escherichia coli [2])
CN(C)c1ccc(/C=C2\SC(=O)NC2=O)cc1 | 20% | 11% | inactive | 13%
O=C1NC(=O)/C(=C/c2c[nH]c3ccccc23)N1 | 36% | 15% | inactive | inactive
O=C1NC(=O)/C(=C/c2sccc2Br)N1 | 13% | 16% | inactive | inactive
O=C1NC(=S)S/C1=C\c1ccc(Cl)s1 | 54% | 27% | 13% | inactive
Nc1ccc(/C=C2\SC(=S)NC2=O)cc1 | inactive | 11% | inactive | inactive
O=C1NC(=O)/C(=C/c2cccs2)N1 | 16% | 22% | inactive | inactive
O=C1NC(=O)/C(=C/c2sccc2Cl)S1 | 23% | 11% | 12% | inactive
O=C1NC(=S)S/C1=C\c1ccc(Br)s1 | 50% | 22% | 21% | inactive
O=C1NC(=O)/C(=C/c2c[nH]c3ccccc23)S1 | 26% | 23% | inactive | 10%
O=C1NC(=O)/C(=C/c2ccc(O)cc2)N1 | 26% | 14% | inactive | inactive
O=C1NC(=O)C(Cc2ccccc2)S1 (stereo not given) | inactive | inactive | inactive | inactive
CC(=O)n1cc(/C=C2\SC(=O)NC2=O)c2ccccc21 | 11% | inactive | inactive | inactive
O=C1NC(=S)S/C1=C\c1ccc(O)c(O)c1 | 50% | 35% | 89% | 65%
O=C1NC(=O)/C(=C/c2ccc(Cl)s2)N1 | 16% | 25% | 38% | inactive
COc1ccc(/C=C2\SC(=O)NC2=O)cc1OC | 16% | 23% | inactive | 13%
COc1ccc(/C=C2\SC(=S)NC2=O)cc1OC | 50% | 29% | inactive | inactive
COc1cc(/C=C2\NC(=O)NC2=O)ccc1O | 13% | inactive | 17% | inactive
O=C1NC(=O)/C(=C/c2c(F)c(F)c(F)c(F)c2F)N1 | 14% | 18% | 18% | inactive
O=C1NC(=O)/C(=C/c2ccc(O)cc2)S1 | 32% | 34% | inactive | inactive
O=C1NC(=O)/C(=C/c2ccc(Br)s2)N1 | 22% | 22% | inactive | inactive
O=C1NC(=S)S/C1=C\c1ccc(O)cc1 | 47% | 34% | 24% | inactive
O=C1NC(=O)/C(=C/c2cccc(O)c2)N1 | 27% | 12% | inactive | inactive
O=C1NC(=S)S/C1=C\c1cccc(O)c1 | 29% | 15% | 58% | 12%
COc1ccc(/C=C2\SC(=O)NC2=O)cc1 | 19% | 32% | 84% | 11%
O=C1NC(=O)/C(=C/c2sccc2Cl)N1 | inactive | inactive | inactive | inactive
O=C1NC(=O)/C(=C/C=C/c2ccco2)S1 | inactive | 24% | 24% | 12%

Further lines, results first:

inhibition (Dengue virus) | inhibition (Prothrombin (Bos taurus)) | inhibition (Escherichia coli [1]) | inhibition (Escherichia coli [2]) | Structure (SMILES)
55% | 22% | 77% | inactive | O=C1NC(=S)N/C1=C\c1c[nH]c2ccccc12
inactive | inactive | 11% | 13% | O=C1NC(=S)N[C@H]1Cc1c[nH]c2ccccc12
52% | 25% | 17% | inactive | O=C1NC(=S)S/C1=C\c1ccco1
23% | 11% | 88% | inactive | CCC/C=C/C1SC(=S)NC1=O (stereo not given)
42% | 15% | 57% | 11% | O=C1NC(=S)N/C1=C\c1cc(Br)cs1
26% | 28% | 94% | 14% | O=C1NC(=S)S/C1=C\C=C\c1ccco1
44% | 26% | inactive | inactive | O=C1NC(=S)S/C1=C\c1c[nH]c2ccccc12
42% | 29% | 22% | inactive | O=C1NC(=S)N/C1=C\c1ccc(Cl)s1
28% | 15% | 10% | 18% | COc1cccc(/C=C2\NC(=S)NC2=O)c1
48% | 16% | inactive | inactive | O=C1NC(=S)N/C1=C\c1cccs1
inactive | inactive | inactive | 22% | O=C1NC(=O)[C@H](Cc2ccccc2)N1
44% | 11% | 31% | inactive | O=C1NC(=S)N/C1=C\c1sccc1Br
inactive | 14% | 77% | 19% | CCC/C=C/C1NC(=S)NC1=O (stereo not given)
inactive | inactive | inactive | 19% | O=C1NC(=O)[C@H](Cc2c[nH]c3ccccc23)N1
45% | 17% | 11% | inactive | C/C(=C1/SC(=S)NC1=O)c1cccs1
42% | 23% | inactive | inactive | C/C(=C1/SC(=S)NC1=O)c1ccc2ccccc2c1
inactive | inactive | inactive | inactive | O=C1NC(=O)[C@@H](Cc2ccccc2)N1

inhibition (Dengue virus) | inhibition (Prothrombin (Bos taurus)) | inhibition (Escherichia coli [1]) | inhibition (Escherichia coli [2]) | Structure (SMILES)
11% | inactive | inactive | inactive | NCCCC[C@@H]1NC(=S)NC1=O
14% | 12% | 11% | inactive | O=C1NC(=S)N[C@@H]1Cc1ccccc1
24% | 10% | inactive | 10% | COc1ccc(/C=C2\NC(=O)NC2=O)cc1
44% | 23% | 15% | inactive | O=C1NC(=S)N/C1=C\c1cc2ccccc2[nH]1
60% | 24% | 20% | inactive | O=C1NC(=S)S/C1=C\c1sccc1Br
41% | 20% | 22% | 15% | O=C1NC(=S)N/C1=C\c1ccc(Cl)cc1Cl
42% | 16% | inactive | inactive | COc1ccc(/C=C2\SC(=S)NC2=O)cc1
30% | 18% | 16% | 20% | O=C1NC(=S)N/C1=C\C1CCCCC1
33% | 10% | inactive | 15% | C/C(=C1/NC(=S)NC1=O)c1ccc2ccccc2c1
inactive | inactive | inactive | inactive | O=C1CNC(=S)N1
35% | 17% | inactive | 12% | O=C1NC(=S)N/C1=C\c1ccccc1
22% | 29% | 13% | 40% | O=C1NC(=S)S/C1=C\C1CCCCC1
inactive | inactive | 17% | 12% | O=C1NC(=S)N[C@H]1Cc1ccccc1
inactive | inactive | 20% | inactive | CC(C)C[C@@H]1NC(=S)NC1=O
33% | 11% | 10% | inactive | COc1ccccc1/C=C1\SC(=S)NC1=O
46% | 27% | 32% | 15% | O=C1NC(=S)N/C1=C\c1ccc2ccccc2c1
35% | 18% | 14% | 21% | CCCCC/C=C1\SC(=S)NC1=O
